Screening data deposited in PubChem BioAssay by several laboratories.
STAT1 blocker: STAT1 signaling inhibition; NIH 3T3 STAT1-luciferase reporter, IFN-gamma, luminescence; inhibition, % at 5.5 µM; 200,000 compounds, 0.35% hits;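 active = inhibition above a set limit, the mean inhibition across all tested compounds plus 3 SD, cut at about 34% in these data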;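 note: 0% = IFN-gamma with DMSO and 100% = IFN-gamma with 300 µM nifuroxazide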
STAT3 activator: increases IL-6 driven STAT3 reporter signal; U3A cells, IL-6 STAT3-luciferase reporter, luminescence; 100% = signal with IL-6 EC80 alone; activation (% of control), % at 5.6 µM; 190,000 compounds, 0.91% hits;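 active = activation above the screen-wide mean of compound activation plus 3 SD, cut at about 130% in these data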;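 note: 0% = background luminescence of wells with medium and substrate only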
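system = STAT3-luciferase reporter U3A cells | reagent = IL-6 stimulus at 33 ng/mL final | timing = 1 h compound pre-exposure, 6 h IL-6 stimulation, 37 °C | measured by = luminescence | evaluation = % activation versus median of IL-6-stimulated wells | control set = IL-6-only wells as 100% reference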
NF-kB expr up: compounds increasing NF-kB expression in human neuronal cells; NF-kB reporter expression; hits give high values; AID 1239; 190,000 compounds, 1.6% hits; fold change at 12.5 µM; in the data active = fold change above about 3.3
APP 5'UTR act: APP 5'UTR luciferase reporter activation; SH-SY5Y APP 5'UTR luciferase reporter, luminescence; zero percent = DMSO vehicle wells; activation, % at 2 µM; 190,000 compounds, 1% hits;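 active = activation above a set limit, based on mean plus 3 SD of controls, cut at about 140% in these data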
STAT1 activator: STAT1 signaling activation | NIH 3T3 STAT1-luciferase reporter, IFN-gamma, luminescence; 100% = IFN-gamma alone, no compound | activation (% of control), % at 5.5 µM | 200,000 compounds, 2.6% hits;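 active = activation above the screen-wide mean activation plus 3 SD, cut at about 130% in these data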;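 note: raw ratio to IFN-gamma control signal so 100% means no change and 0% no light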
STAT3 blocker: reduces IL-6 driven STAT3 reporter signal. inhibition, % at 5.5 µM. U3A cells, IL-6 STAT3-luciferase reporter, luminescence; host cell line lacks STAT1. 190,000 compounds, 0.89% hits. AID 862;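 active = inhibition above the mean inhibition across all screened compounds plus 3 SD, cut at about 44% in these data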;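 note: 0% = DMSO only wells and 100% = 100 µM nifuroxazide control wells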
STAT1 act conf: STAT1 activation, confirmation assay; shares compounds with STAT1 activator; NIH 3T3 STAT1-luciferase reporter, IFN-gamma potentiation, luminescence; 100% = IFN-gamma EC80 alone, no compound; activation (% of control), % at 5.7 µM; 1,200 compounds, 97% hits;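 active = activation above a set limit carried over from the earlier primary STAT1 screen, cut at about 140% in these data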;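 note: simple ratio to median IFN-gamma plus DMSO wells so 0% means no light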
NFkB act STAT1ct: counter-screen for STAT1 activators: NF-kappaB activation; shares compounds with STAT1 activator; HEK293T NF-kB luciferase reporter, TNF-alpha stimulated, luminescence; 100% = TNF-alpha with vehicle only; activation (% of control), % at 5.7 µM; 1,200 compounds, 43% hits; AID 1306;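 active = activation above the mean of solvent-only control wells plus 3 SD, set per campaign, cut at about 130% in these data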;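 note: TNF-alpha given at a submaximal dose yielding about 80% of full reporter signal; values are well signal over median control so 100% means no change and 0% no light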
STAT3 act STAT1c: human STAT3 activation in STAT1 activator counter-screen. shares compounds with STAT1 activator. U3A cells STAT3-luciferase reporter, IL-6, luminescence; cells lack STAT1; 100 = IL-6 alone, no compound effect. activation (% of control), % at 5.7 µM. 1,200 compounds, 46% hits. AID 1316;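 active = activation above the solvent-only control well mean plus 3 SD, set per plate batch, cut at about 110% in these data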;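 note: 0% = no luminescence and 100% = median IL-6 plus DMSO wells; higher means more STAT3 reporter activation so hits are non-selective activators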
Starred values were filed as active, the others as inactive; . = no result given. This is a sample that favours compounds with a hit; in the whole collection about 4.9% have one here.

SMILES	STAT1 blocker	STAT3 activator	NF-kB expr up	APP 5'UTR act	STAT1 activator	STAT3 blocker	STAT1 act conf	NFkB act STAT1ct	STAT3 act STAT1c
Cc1c(Cl)c(-c2n[nH]c(=S)n2-c2ccc(F)cc2)nn1C	-4	106	1.4	1	105	3	.	.	.
O=C(Nc1ccccc1N1CCCC1)c1ccc([N+](=O)[O-])cc1Cl	-2	104	1	10	100	-1	.	.	.
CCN(CC)c1ccc(N=Nc2ncn[nH]2)cc1	-2	93	2.6	49	104	13	.	.	.
COc1ccccc1CNC(=O)N/C=C/c1ccc(Cl)cc1	2	110	1	-18	98	-3	.	.	.
C=CCN1C(=O)C(O)(CC(=O)c2ccco2)c2cc(Br)ccc21 (centres undefined)	-7	110	2.5	10	106	-9	.	.	.
N#C/C(=C\c1cccnc1)c1nc2c(s1)CCCC2	-71	105	4.2*	147*	165*	-4	185*	133	102
COC(=O)C/C=C/[C@@H](C)[C@@H](/C=N/OCC[C@@H]1C=C[C@H](OC(C)=O)[C@@H](COC(C)=O)O1)NS(=O)(=O)c1ccc(C)cc1	11	91	1.1	9	90	7	.	.	.
CCOC(=O)C(=O)N1CCC(C(=O)OC)CC1	-1	107	1.2	-9	99	-2	.	.	.
CN(C)c1ccc(/C=N/NC(=O)c2ccco2)cc1	-67	93	5.6*	110	160*	9	174*	114	105
CC(C)CNC(=O)c1ccccc1NC(=O)CN(c1ccccc1)S(=O)(=O)N(C)C	-6	99	0.97	-4	105	13	.	.	.
COC(=O)c1ccc(N2CCN(S(=O)(=O)c3ccc4ccccc4c3)CC2)c([N+](=O)[O-])c1	14	89	0.86	.	88	19	.	.	.
Cc1[nH]n(-c2ccccc2)c(=O)c1C=NCc1ccco1	-63	102	3.8*	50	157*	-1	186*	133	118*
O=C1C(c2cc(=O)c3ccccc3[nH]2)=C(O)c2ccccc21	-102	95	7*	144*	191*	8	193*	125	118*
COc1ccc(Nc2oc(-c3cccs3)nc2C#N)cc1	-56	95	2.4	72	151*	8	160*	120	94
O=S(=O)(NCc1cccnc1)c1ccccc1	7	104	1.2	-14	94	2	.	.	.
CCOC(=O)c1ccc(S(=O)(=O)NNC(=O)c2cccc(N(C)C)c2)cc1	-3	103	1	6	100	-2	.	.	.
Cc1c(Nc2cc(Cl)c3nonc3c2[N+](=O)[O-])c(=O)n(-c2ccccc2)n1C	-302	97	0.17	-95	376*	6	159*	113	103
COc1ccc(NC(=O)/C(Cl)=C(/Cl)S(=O)Cc2ccc(Cl)cc2)cn1 (centres undefined)	-202	79	0.18	-96	292*	26	278*	47	101
Cc1nnc(NC(=O)c2cccc(F)c2)s1	-8	94	1.4	-3	107	16	.	.	.
CCN1C(=S)SC(=O)C1=C1C=C(C)N(CCO)C(C)=C1	-60	105	2.8	121	158*	-1	190*	128	124*
COC(=O)c1ccc(OC(C)C(=O)c2ccc(C)cc2)cc1 (centres undefined)	6	99	0.96	6	94	4	.	.	.
O=C(/C=C/Nc1ccc(F)cc1)c1ccc(Br)cc1	-78	86	.	135	172*	22	218*	132	104
O/N=C/c1ccc(OCc2ccccc2)c(Cl)c1	-68	109	5.4*	117	162*	-9	203*	134*	119*
COc1ccc(-n2c(C)cc(-c3cn4cccc(C)c4n3)c2C)cc1	-2	103	0.98	17	100	7	.	.	.
Cc1ccc([N+](=O)[O-])cc1NC(=O)c1cccs1	3	80	1.1	-8	97	27	.	.	.
SMILES	STAT1 blocker	STAT3 activator	NF-kB expr up	APP 5'UTR act	STAT1 activator	STAT3 blocker	STAT1 act conf	NFkB act STAT1ct	STAT3 act STAT1c
c1ccc2sc(Nc3nc4cc5c(cc4s3)OCO5)nc2c1	-98	100	4.7*	195*	187*	0	264*	149*	124*
Cc1ccccc1-n1c(=S)[nH]c2nc3c(cc2c1=O)CCCC3	2	98	1.1	12	97	7	.	.	.
Cc1cc(C)nc(/N=C(\N)Nc2ccccc2-c2ccccc2)n1	28	95	0.88	-11	72	13	.	.	.
CC(=O)c1sc(NC(=O)C=C(C)C)nc1C	-6	96	1.9	13	105	7	.	.	.
C=CCn1c(N)cc(=O)nc1SCC(=O)NC(C)c1ccccc1 (centres undefined)	6	99	1.1	20	99	4	.	.	.
C(=N\N=C\c1cccs1)/c1cccs1	-77	87	3.3	91	167*	20	189*	128	106
O=C(CSCc1nc2c(nnn2Cc2ccc(F)cc2)c(=O)[nH]1)Nc1cccc(C(F)(F)F)c1	-6	106	0.97	1	104	-3	.	.	.
CN1C(=O)/C(=C/C=C2\SCCN2C)SC1=S	-63	79	4.4*	174*	159*	24	224*	113	99
O=C(Nc1cccc(F)c1)c1cc(S(=O)(=O)N2CCOCC2)cs1	-4	99	0.83	18	102	4	.	.	.
Cc1cccc(Nc2nc(-c3ccccn3)cs2)n1	-90	92	5.6*	210*	191*	13	271*	139*	110
O=C(NCCCN1CCCCCC1)c1ccc2c(c1)NC(=O)C(N1CCOCC1)S2 (centres undefined)	-1	101	1	8	101	7	.	.	.
CC(C)c1ccc(/C=N/NC(=O)c2cccc(Cl)c2)cc1	-95	108	5.7*	71	184*	-4	220*	137*	126*
CCC1CCC(NC(=O)Nc2cccc(OC)c2)CC1 (centres undefined)	-67	113	4.5*	158*	159*	-12	168*	132	123*
Cc1ccc(N/C=C(/C#N)c2ccsc2)cc1C	-107	117	5.2*	105	193*	-21	235*	156*	125*
CCC(=O)Nc1nc(-c2ccc3c(c2)OCCO3)cs1	-58	103	7.1*	147*	153*	1	212*	145*	110
